The results in this text go back to ChEMBL document CHEMBL1123049, “Functionalized congeners of adenosine: preparation of analogues with high affinity for A1-adenosine receptors” (J Med Chem, 1985).

The target of this assay is T1, Adenosine receptor A1 (Rattus norvegicus, UniProt P25099).
T1 sequence (P25099 whole entry): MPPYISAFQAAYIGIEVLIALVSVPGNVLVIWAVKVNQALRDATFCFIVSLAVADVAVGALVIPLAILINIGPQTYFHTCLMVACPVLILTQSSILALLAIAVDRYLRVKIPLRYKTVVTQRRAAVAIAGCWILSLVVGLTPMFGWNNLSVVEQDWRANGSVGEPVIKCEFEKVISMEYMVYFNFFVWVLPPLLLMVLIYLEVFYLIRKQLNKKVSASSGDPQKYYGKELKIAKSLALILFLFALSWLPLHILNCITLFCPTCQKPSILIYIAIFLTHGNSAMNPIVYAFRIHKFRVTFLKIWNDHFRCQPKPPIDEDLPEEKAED
The assay is described as follows: Inhibition of binding of 1 nM N6-[3H]cyclohexyladenosine to adenosine A1 receptor on rat cerebral cortical membranes. In kind it is cell membranes, Membrane. The gist of the method:
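Displacement of 1 nM N6-[3H]cyclohexyladenosine by a range of analogue concentrations, run in triplicate in at least two separate experiments. IC50 estimated graphically for each experiment. Values are mean ± SEM of two to four experiments.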

Compound `O=C(O)Cc1ccc(Nc2ncnc3c2ncn3C2O[C@H](CO)[C@@H](O)[C@H]2O)cc1` (some centres not stated) came in with a Ki of 210 nM.

`O=C(Cc1ccc(Nc2ncnc3c2ncn3C2O[C@H](CO)[C@@H](O)[C@H]2O)cc1)Nc1ccc(C(F)(F)F)cc1` (some centres not stated) displayed a Ki of 3.3 nM.

Compound `COC(=O)C(Cc1ccc(NC(=O)Cc2ccc(Nc3ncnc4c3ncn4C3O[C@H](CO)[C@@H](O)[C@H]3O)cc2)cc1)NC(=O)C(F)(F)F` (some centres not stated) yielded a Ki of 18 nM.

For `Cc1ccc(NC(=O)Cc2ccc(Nc3ncnc4c3ncn4C3O[C@H](CO)[C@@H](O)[C@H]3O)cc2)cc1` (some centres not stated), affinity was put at a Ki of 1.7 nM.

In the case of `CCOC(=O)CNC(=O)Cc1ccc(Nc2ncnc3c2ncn3C2O[C@H](CO)[C@@H](O)[C@H]2O)cc1` (some centres not stated), the inhibitory constant (Ki) was 15 nM.

In turn, `COC(=O)Cc1ccc(NC(=O)Cc2ccc(Nc3ncnc4c3ncn4C3O[C@H](CO)[C@@H](O)[C@H]3O)cc2)cc1` (some centres not stated) came in with a Ki of 2.5 nM.

On to `NNC(=O)Cc1ccc(NC(=O)Cc2ccc(Nc3ncnc4c3ncn4C3O[C@H](CO)[C@@H](O)[C@H]3O)cc2)cc1` (some centres not stated), for which the affinity corresponds to a Ki of 4.5 nM.

In the case of `Cc1cccc(NC(=O)Cc2ccc(Nc3ncnc4c3ncn4C3O[C@H](CO)[C@@H](O)[C@H]3O)cc2)c1` (some centres not stated), the affinity, expressed as Ki, was 2 nM.

The compound `Cc1ccc(Nc2ncnc3c2ncn3C2O[C@H](CO)[C@@H](O)[C@H]2O)cc1` (some centres not stated) came in with a Ki of 2.5 nM.

On to `CNC(=O)Cc1ccc(NC(=O)Cc2ccc(Nc3ncnc4c3ncn4C3O[C@H](CO)[C@@H](O)[C@H]3O)cc2)cc1` (some centres not stated), for which the affinity, expressed as Ki, was 6.7 nM.

`OC[C@H]1O[C@@H](n2cnc3c(Nc4ccccc4)ncnc32)[C@H](O)[C@@H]1O` [N6-PHENYLADENOSINE] gave a Ki of 3.2 nM.

Take `Cc1ccccc1NC(=O)Cc1ccc(Nc2ncnc3c2ncn3C2O[C@H](CO)[C@@H](O)[C@H]2O)cc1` (some centres not stated): the Ki worked out at 6.8 nM.

In turn, `O=C(CCCCC1SCC2NC(=O)NC21)NCCNC(=O)Cc1ccc(NC(=O)Cc2ccc(Nc3ncnc4c3ncn4C3O[C@H](CO)[C@@H](O)[C@H]3O)cc2)cc1` (some centres not stated) came in with a Ki of 11.4 nM.

Regarding `COc1ccc(Nc2ncnc3c2ncn3[C@@H]2O[C@H](CO)[C@@H](O)[C@H]2O)cc1`, affinity was put at a Ki of 2.3 nM.

`CNC(=O)CNC(=O)C(Cc1ccc(NC(=O)Cc2ccc(Nc3ncnc4c3ncn4C3O[C@H](CO)[C@@H](O)[C@H]3O)cc2)cc1)NC(=O)OC(C)(C)C` (some centres not stated) registered a Ki of 13 nM.

Compound `O=C(CCc1ccc(O)cc1)NCCNC(=O)Cc1ccc(NC(=O)Cc2ccc(Nc3ncnc4c3ncn4C3O[C@H](CO)[C@@H](O)[C@H]3O)cc2)cc1` (some centres not stated) had an inhibition constant Ki of 4.5 nM.

Turning to `CC(=O)NCCNC(=O)Cc1ccc(NC(=O)Cc2ccc(Nc3ncnc4c3ncn4C3O[C@H](CO)[C@@H](O)[C@H]3O)cc2)cc1` (some centres not stated), the affinity corresponds to a Ki of 9.3 nM.

As usually defined, the Ki is the dissociation constant of the complex between target and ligand, obtained from inhibition or displacement. A lower Ki goes with a stronger hold on the target.
